The values that follow come from ChEMBL document CHEMBL1123345, “2-Alkyl-substituted 1,1-bis(4-acetoxyphenyl)-2-phenylethenes. Estrogen receptor affinity, estrogenic and antiestrogenic properties, and mammary tumor inhibiting activity” (1986).

Assay [1] deals with T1, Estrogen receptor (Mus musculus) (UniProt O08537+P19785). As to the kind of experiment: Anti-estrogenic effect in uterotrophic assay in immature mice at 5 ug dose. Format: functional. The procedure, abridged: (§1)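 Immature female NMRI mice (10–12 g, 20 days old, 10 per group) given test compound sc daily for 3 days in olive oil (0.1 mL/mouse), dose per animal per day, with estrone stimulating uterine growth. Uteri removed 24 h after last injection, Bouin-fixed, dried and weighed. Read-out is % inhibition of estrone-stimulated uterine growth.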

In assay [2] the target is T1, Estrogen receptor (Mus musculus). The experiment in a line: Estrogenic effect in uterotrophic assay in immature mice at 100 ug dose. It is filed as functional. An outline of the steps:
(§2)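 Immature female NMRI mice (10–12 g, 20 days old, 10 per group) injected sc daily for 3 days with compound in olive oil (0.1 mL/mouse), dose per animal per day. Uteri removed 24 h after last dose, Bouin-fixed, dried, weighed. Effect = uterus dry weight (mg)/body weight (g) × 100. Activity = (E_T − E_V)/(E_S − E_V) × 100, with estrone 0.4 μg standard as 100%.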

Assay [3] shares this target. As to the kind of experiment: Estrogenic effect in uterotrophic assay in immature mice at 25 ug dose. Format: functional. The procedure, abridged:
as §2

For assay [4] the target is unchanged. As to the kind of experiment: In vivo inhibition of uterine growth in hormone-dependent MXT mammary tumor bearing mice. It is filed as functional, organism-based. An outline of the steps:
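MXT tumor-bearing BDF1 mice dosed sc 3 times weekly for 6 weeks in olive oil at doses equimolar to 3 × 8 mg/kg per week. Uterotrophic effect measured at end of therapy. T/C % = treated/solvent-control uterotrophic effect × 100, mean of 10 animals. U test (Wilcoxon, Mann, Whitney), α ≤ 0.05.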

The target is the same in assay [5]. The experiment in a line: Estrogenic effect in uterotrophic assay in immature mice at 1 ug dose. Format: functional. An outline of the steps: as §2
Assay [6] shares this target. As to the kind of experiment: Estrogenic effect in uterotrophic assay in immature mice at 5 ug dose. It is filed as functional. The procedure, abridged:
as §2

Assay [7] deals with Mus musculus. The experiment in a line: In vivo inhibition of hormone-dependent MXT mammary tumor in mice. Format: functional. The procedure, abridged:
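BDF1 mice bearing transplanted hormone-dependent MXT mammary tumor (line 3.2). From day 1 after transplantation, compounds given sc 3 times weekly in olive oil (0.1 mL/mouse) for 6 weeks, at doses equimolar to 3 × 8 mg/kg per week. Tumors excised, washed in 0.9% NaCl, blotted, weighed. T/C % = treated/solvent-control tumor weight × 100, mean of 10 animals. Mann–Whitney–Wilcoxon U test, α ≤ 0.05.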

Assay [8] concerns the target T1, Estrogen receptor (Mus musculus). The experiment in a line: Anti-estrogenic effect in uterotrophic assay in immature mice at 1.0 ug dose. It is filed as functional. An outline of the steps: as §1
For assay [9] the target is unchanged. The experiment in a line: Anti-estrogenic effect in uterotrophic assay in immature mice at 25 ug dose. It is filed as functional. The procedure, abridged: as §1

Molecules are shown by their SMILES.

T1 sequence (O08537 whole entry, looked up): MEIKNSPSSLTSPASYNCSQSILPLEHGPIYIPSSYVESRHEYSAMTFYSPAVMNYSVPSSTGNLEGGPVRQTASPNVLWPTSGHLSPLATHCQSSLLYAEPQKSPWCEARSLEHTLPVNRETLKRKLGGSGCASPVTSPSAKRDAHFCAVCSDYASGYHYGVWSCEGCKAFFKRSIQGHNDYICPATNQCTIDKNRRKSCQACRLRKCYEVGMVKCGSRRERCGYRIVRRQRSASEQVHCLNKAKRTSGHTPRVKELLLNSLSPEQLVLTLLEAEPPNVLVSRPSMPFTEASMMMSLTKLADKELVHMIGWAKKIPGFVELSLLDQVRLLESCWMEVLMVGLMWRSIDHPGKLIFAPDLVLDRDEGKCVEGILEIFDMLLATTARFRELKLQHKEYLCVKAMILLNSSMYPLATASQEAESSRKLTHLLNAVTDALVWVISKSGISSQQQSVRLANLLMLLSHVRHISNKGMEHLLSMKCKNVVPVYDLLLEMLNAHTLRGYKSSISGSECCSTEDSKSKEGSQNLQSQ
T1 sequence (P19785 whole entry, looked up): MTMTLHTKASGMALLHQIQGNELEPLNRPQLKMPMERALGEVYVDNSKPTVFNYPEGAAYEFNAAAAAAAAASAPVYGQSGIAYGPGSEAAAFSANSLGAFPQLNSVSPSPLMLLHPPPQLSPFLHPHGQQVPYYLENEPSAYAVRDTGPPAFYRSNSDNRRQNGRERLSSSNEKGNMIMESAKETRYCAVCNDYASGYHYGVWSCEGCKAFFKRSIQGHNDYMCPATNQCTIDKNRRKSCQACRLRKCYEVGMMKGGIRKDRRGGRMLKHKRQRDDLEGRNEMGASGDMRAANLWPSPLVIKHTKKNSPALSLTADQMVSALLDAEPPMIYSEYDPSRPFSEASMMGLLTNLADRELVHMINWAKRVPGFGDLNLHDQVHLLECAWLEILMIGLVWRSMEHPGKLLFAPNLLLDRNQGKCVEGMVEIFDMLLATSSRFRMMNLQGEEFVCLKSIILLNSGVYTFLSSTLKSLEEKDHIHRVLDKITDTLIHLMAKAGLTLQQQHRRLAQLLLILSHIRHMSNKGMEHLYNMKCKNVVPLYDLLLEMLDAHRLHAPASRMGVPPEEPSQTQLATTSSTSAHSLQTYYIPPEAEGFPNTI

With `CCC(=C(c1ccc(OC(C)=O)cc1)c1ccc(OC(C)=O)cc1)c1ccccc1`, the inhibition in assay [1] and in assay [8] was 0% each time. The Activity in [2] was determined as 107; in assay [3], 98; in [5], 37; in assay [6], 72. Also, the T/C in assay [4] worked out at 124%; in [7], 0.4%.

Turning to `CC(=O)Oc1ccc(C(=Cc2ccccc2)c2ccc(OC(C)=O)cc2)cc1`, the inhibition in [1] was 0%; in assay [8], 26%. The Activity is 116 in [2], 99 in [3], 11 in assay [5] and 13 in [6]. The T/C came out at 54.8% in assay [4] and 64.3% in assay [7].

As to `CCCC(=C(c1ccc(OC(C)=O)cc1)c1ccc(OC(C)=O)cc1)c1ccccc1`, the inhibition in assay [1] was 0%; in assay [8] it was 19%. In addition, the Activity in assay [2] came to 114; in assay [3], 90; in assay [5], 31; in [6], 42. Also, the T/C in assay [4] worked out at 93.3%; in assay [7], 61.1%.

As for `CC/C(=C(\c1ccccc1)c1ccc(OCCN(C)C)cc1)c1ccccc1` [TAMOXIFEN], the T/C in assay [7] came out at 9.8%.

With `CCC1(c2ccccc2)OC1(c1ccc(OC(C)=O)cc1)c1ccc(OC(C)=O)cc1` (stereo not drawn), the inhibition came out at 5% in assay [1], 0% in assay [9] and 23% in assay [8]. For the same compound, the Activity in assay [2] was found to be 60; in [3], 33; in assay [5], 2; in assay [6], 2. The T/C in [4] was determined as 77.9%; in assay [7] it was 78.9%.

Regarding `CCC(c1ccccc1)C(c1ccc(OC(C)=O)cc1)c1ccc(OC(C)=O)cc1` (stereo not drawn), the inhibition was found to be 0% in assay [1] and 27% in assay [8]. The Activity was determined as 83 in [2], 79 in assay [3], 17 in assay [5] and 42 in assay [6]. Moreover, the T/C turned out to be 73.7% in assay [4] and 69.1% in assay [7].

Regarding `CC(=O)Oc1ccc(C(=C(C)c2ccccc2)c2ccc(OC(C)=O)cc2)cc1`, the Activity stood at 78 in assay [2], 83 in [3], 125 in assay [5] and 108 in assay [6]. For the same compound, the values for the T/C in [4] and in assay [7] were 120% and 0.3%, respectively.

For `CC(=O)Oc1ccc(C(=C(CC(F)(F)F)c2ccccc2)c2ccc(OC(C)=O)cc2)cc1`, the Activity turned out to be 86 in assay [2], 108 in assay [3], 62 in [5] and 140 in assay [6]. For the same compound, the T/C was found to be 128% in assay [4] and 43.1% in [7]. Also, the inhibition in [8] was found to be 0%.

For the compound `CC(=O)Oc1ccc(C(=C(c2ccccc2)C(C)C)c2ccc(OC(C)=O)cc2)cc1`, the inhibition in [1] and in assay [8] was 0% each time. The Activity was determined as 117 in [2], 100 in [3], 60 in assay [5] and 87 in assay [6]. Moreover, the T/C in assay [4] came to 128%; in [7], 0.2%.
